Measured values reported in ChEMBL document CHEMBL1275391, “Design, synthesis, and preclinical evaluation of new 5,6- (or 6,7-) disubstituted-2-(fluorophenyl)quinolin-4-one derivatives as potent antitumor agents” (J Med Chem, 2010).

Legend:
OVCAR-8 = experiment: Growth inhibition of human OVCAR8 cells; type: functional
NCI-H23 = experiment: Growth inhibition of human NCI-H23 cells; type: functional
OVCAR-3 = experiment: Growth inhibition of human OVCAR-3 cells; type: functional
M14 = experiment: Growth inhibition of human M14 cells; type: functional
ACHN = experiment: Growth inhibition of human ACHN cells; type: functional
SNB-19 = experiment: Growth inhibition of human SNB19 cells; type: functional
SF-295 = experiment: Growth inhibition of human SF295 cells; type: functional
SK-MEL-5 = experiment: Growth inhibition of human SK-MEL-5 cells; type: functional
786-0 = experiment: Growth inhibition of human 786-0 cells; type: functional
HOP-92 = experiment: Growth inhibition of human HOP92 cells; type: functional
U-251 = experiment: Growth inhibition of human U251 cells; type: functional
NCI-H522 = experiment: Growth inhibition of human NCI-H522 cells; type: functional
MDA-MB-231 = experiment: Growth inhibition of human MDA-MB-231 cells; type: functional
[1] = target: Tyrosine-protein kinase Yes (Homo sapiens) (UniProt P07947); experiment: Inhibition of human YES1 at 10 uM
K562 = experiment: Growth inhibition of human K562 cells; type: functional
SK-OV-3 = experiment: Growth inhibition of human SKOV3 cells; type: functional
[2] = target: cGMP-specific 3',5'-cyclic phosphodiesterase (Homo sapiens) (UniProt O76074); experiment: Inhibition of human PDE5 at 10 uM
NCI-H460 [3] = experiment: Cytotoxicity against human H460 cells after 48 hrs by MTT assay; type: functional, cell-based; conditions: NCI-H460, 48 h
Method in brief: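 Cells exposed to a range of compound concentrations for 48 h, washed once with PBS, then incubated with MTT for 2 h. Formazan dissolved in DMSO and absorbance read at 570 nm. IC50 taken as the concentration giving 50% inhibition of proliferation.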

MDA-MB-468 = experiment: Growth inhibition of human MDA-MB-468 cells; type: functional
NCI-H460 [4] = experiment: Growth inhibition of human NCI-H460 cells; type: functional
DU-145 = experiment: Growth inhibition of human DU145 cells; type: functional
BT-549 = experiment: Growth inhibition of human BT549 cells; type: functional
OVCAR-5 = experiment: Growth inhibition of human OVCAR5 cells; type: functional
NCI-H226 = experiment: Growth inhibition of human NCI-H226 cells; type: functional
KM12 = experiment: Growth inhibition of human KM12 cells; type: functional
LOX IMVI = experiment: Growth inhibition of human LOXIMVI cells; type: functional
[5] = read-out: pLC50 (the source's name) (converted)

Sequence of Tyrosine-protein kinase Yes (Homo sapiens) (P07947 2-543 limits assumed): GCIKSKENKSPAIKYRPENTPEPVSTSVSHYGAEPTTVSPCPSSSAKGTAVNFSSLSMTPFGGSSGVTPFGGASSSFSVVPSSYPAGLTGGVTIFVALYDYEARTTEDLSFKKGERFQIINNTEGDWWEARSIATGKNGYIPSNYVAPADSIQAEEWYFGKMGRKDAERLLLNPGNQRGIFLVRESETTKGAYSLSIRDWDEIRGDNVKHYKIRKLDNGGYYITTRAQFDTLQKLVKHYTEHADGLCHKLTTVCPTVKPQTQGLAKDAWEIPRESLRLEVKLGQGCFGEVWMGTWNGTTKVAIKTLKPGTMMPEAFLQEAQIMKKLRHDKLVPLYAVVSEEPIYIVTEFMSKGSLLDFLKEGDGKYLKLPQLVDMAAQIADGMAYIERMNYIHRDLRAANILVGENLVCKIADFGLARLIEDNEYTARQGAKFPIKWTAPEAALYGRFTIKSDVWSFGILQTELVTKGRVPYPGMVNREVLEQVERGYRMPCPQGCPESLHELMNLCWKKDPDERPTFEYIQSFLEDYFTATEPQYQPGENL

COc1ccc2[nH]c(-c3cccc(F)c3)cc(=O)c2c1O
GI50 (OVCAR-8): 56.2 nM | CC50 (OVCAR-8; [5]): 81300 nM | TGI (OVCAR-8; read-out: pTGI (converted)): 16200 nM | GI50 (NCI-H23): 34.7 nM | CC50 (NCI-H23; [5]): > 100000 nM | TGI (NCI-H23; read-out: pTGI (converted)): 13800 nM | GI50 (OVCAR-3): 19.1 nM | CC50 (OVCAR-3; [5]): 30200 nM | TGI (OVCAR-3; read-out: pTGI (converted)): 40.7 nM | GI50 (M14): 19.1 nM | CC50 (M14; [5]): 70800 nM | GI50 (ACHN): 97.7 nM | CC50 (ACHN; [5]): > 100000 nM | TGI (ACHN; read-out: pTGI (converted)): 33900 nM | GI50 (SNB-19): 28.8 nM | CC50 (SNB-19; [5]): > 100000 nM | TGI (SNB-19; read-out: pTGI (converted)): 437 nM | GI50 (SF-295): 25.7 nM | CC50 (SF-295; [5]): 53700 nM | TGI (SF-295; read-out: pTGI (converted)): 10500 nM | GI50 (SK-MEL-5): 29.5 nM | CC50 (SK-MEL-5; [5]): 18200 nM | TGI (SK-MEL-5; read-out: pTGI (converted)): 200 nM | GI50 (786-0): 50.1 nM | CC50 (786-0; [5]): 89100 nM | TGI (786-0; read-out: pTGI (converted)): 16200 nM | GI50 (HOP-92): 4900 nM | CC50 (HOP-92; [5]): > 100000 nM | TGI (HOP-92; read-out: pTGI (converted)): 36300 nM | GI50 (U-251): 42.7 nM | CC50 (U-251; [5]): 55000 nM | TGI (U-251; read-out: pTGI (converted)): 14500 nM | GI50 (NCI-H522): 14.4 nM | CC50 (NCI-H522; [5]): 97.7 nM | TGI (NCI-H522; read-out: pTGI (converted)): 38 nM | GI50 (MDA-MB-231): 61.7 nM | CC50 (MDA-MB-231; [5]): > 100000 nM | TGI (MDA-MB-231; read-out: pTGI (converted)): 22900 nM | inhibition [1]: 68% | GI50 (K562): 24 nM | CC50 (K562; [5]): > 100000 nM | TGI (K562; read-out: pTGI (converted)): 204 nM | GI50 (SK-OV-3): 35.5 nM | CC50 (SK-OV-3; [5]): 37200 nM | TGI (SK-OV-3; read-out: pTGI (converted)): 10700 nM | inhibition [2]: 57% | IC50 (NCI-H460 [3]): 80 nM | GI50 (MDA-MB-468): 39.8 nM | CC50 (MDA-MB-468; [5]): 851 nM | TGI (MDA-MB-468; read-out: pTGI (converted)): 219 nM | GI50 (NCI-H460 [4]): 33.1 nM | CC50 (NCI-H460 [4]; [5]): 32400 nM | TGI (NCI-H460 [4]; read-out: pTGI (converted)): 1050 nM | GI50 (DU-145): 20.9 nM | CC50 (DU-145; [5]): 33900 nM | TGI (DU-145; read-out: pTGI (converted)): 52.5 nM | GI50 (BT-549): 145 nM | CC50 (BT-549; [5]): > 100000 nM | TGI (BT-549; read-out: pTGI (converted)): 26900 nM | CC50 (OVCAR-5; [5]): 46800 nM | TGI (OVCAR-5; read-out: pTGI (converted)): 15800 nM | GI50 (NCI-H226): 1820 nM | CC50 (NCI-H226; [5]): > 100000 nM | TGI (NCI-H226; read-out: pTGI (converted)): 31600 nM | GI50 (KM12): 27.5 nM | CC50 (KM12; [5]): 5500 nM | TGI (KM12; read-out: pTGI (converted)): 151 nM | GI50 (LOX IMVI): 91.2 nM | CC50 (LOX IMVI; [5]): > 100000 nM | TGI (LOX IMVI; read-out: pTGI (converted)): 57500 nM
